Results published in ChEMBL document CHEMBL1255451, “Genetic basis of multidrug resistance in Acinetobacter clinical isolates in Taiwan” (2010).
Values after ≈ are worked out from the molar mass of the structure shown. Active and inactive are the calls of the source. The rule behind the calls is not given here.

Columns and labels:
Format in all cases: functional
[1] = tested on: Acinetobacter baumannii; assay: Antimicrobial activity against Acinetobacter baumannii ATCC 15151 harboring ISAba1-blaOXA-23 gene by Etest
[2] = tested on: Acinetobacter baumannii; assay: Antimicrobial activity against Acinetobacter baumannii ATCC 15151 harboring ISAba1-blaOXA-66 gene by Etest
[3] = tested on: Acinetobacter baumannii; assay: Antimicrobial activity against Acinetobacter baumannii 6AB11 harboring ISAba1-blaOXA-66 gene by Etest
[4] = tested on: Acinetobacter baumannii; assay: Antimicrobial activity against Acinetobacter baumannii 6AB15 harboring ISAba1-blaOXA-23 and blaOXA-66 gene by Etest
[5] = tested on: Acinetobacter baumannii; assay: Antimicrobial activity against Acinetobacter baumannii ATCC 15151 by Etest
[6] = tested on: Acinetobacter baumannii; assay: Antimicrobial activity against Acinetobacter baumannii ATCC 15151 harboring plasmid AT801 by Etest
[7] = tested on: Acinetobacter sp.; assay: Antimicrobial activity against Acinetobacter sp. harboring aacA4 gene assessed as percent resistant isolates
Summary of the method: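 Isolates: 75 nonduplicated Acinetobacter clinical isolates collected at one Taipei hospital in 2006 and identified with API 20NE. Susceptibility was tested on the Vitek 2 automated system using the AST-GN09 Gram-negative card.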

Compound | Activity [1] | Activity [2] | MIC [3] | MIC [4] | MIC [5] | MIC [6] | MIC [1] | MIC [2] | Activity [7]
C[C@H]1COc2c(N3CCN(C)CC3)c(F)cc3c(=O)c(C(=O)O)cn1c23 | Active | Active | – | – | – | – | – | – | –
NCC[C@H](O)C(=O)N[C@@H]1C[C@H](N)[C@@H](O[C@H]2O[C@H](CN)[C@@H](O)[C@H](O)[C@H]2O)[C@H](O)[C@H]1O[C@H]1O[C@H](CO)[C@@H](O)[C@H](N)[C@H]1O | Active | Active | – | – | – | – | – | – | –
O=C(O)c1cn(C2CC2)c2cc(N3CCNCC3)c(F)cc2c1=O | Active | Active | – | – | – | – | – | – | –
CC1(C)S[C@@H]2[C@H](NC(=O)[C@H](N)c3ccccc3)C(=O)N2[C@H]1C(=O)O [AMPICILLIN] | – | – | ≥ 32 µg/mL | ≥ 32 µg/mL | 16 µg/mL (≈ 45.8 µM) | 32 µg/mL (≈ 91.6 µM) | ≥ 32 µg/mL | ≥ 32 µg/mL | –
CO/N=C(\C(=O)N[C@@H]1C(=O)N2C(C(=O)[O-])=C(C[N+]3(C)CCCC3)CS[C@H]12)c1csc(N)n1 [CEFEPIME] | – | – | ≥ 64 µg/mL | ≥ 64 µg/mL | 4 µg/mL (≈ 8.32 µM) | 4 µg/mL (≈ 8.32 µM) | ≥ 64 µg/mL | 4 µg/mL (≈ 8.32 µM) | –
CC(C)(O/N=C(\C(=O)N[C@@H]1C(=O)N2C(C(=O)[O-])=C(C[n+]3ccccc3)CS[C@H]12)c1csc(N)n1)C(=O)O [CEFTAZIDIME] | – | – | ≥ 64 µg/mL | ≥ 64 µg/mL | 4 µg/mL (≈ 7.32 µM) | 4 µg/mL (≈ 7.32 µM) | 8 µg/mL (≈ 14.6 µM) | 4 µg/mL (≈ 7.32 µM) | –
C[C@@H](O)[C@H]1C(=O)N2C(C(=O)O)=C(SCCNC=N)C[C@H]12 [IMIPENEM ANHYDROUS] | – | – | ≥ 32 µg/mL | ≥ 32 µg/mL | 0.25 µg/mL (≈ 0.835 µM) | 0.25 µg/mL (≈ 0.835 µM) | ≥ 16 µg/mL | ≥ 32 µg/mL | –
C[C@@H](O)[C@H]1C(=O)N2C(C(=O)O)=C(S[C@@H]3CN[C@H](C(=O)N(C)C)C3)[C@H](C)[C@H]12 [MEROPENEM] | – | – | 16 µg/mL (≈ 41.7 µM) | ≥ 16 µg/mL | 0.25 µg/mL (≈ 0.652 µM) | 0.25 µg/mL (≈ 0.652 µM) | ≥ 16 µg/mL | ≥ 16 µg/mL | –
CCN1CCN(C(=O)N[C@@H](C(=O)N[C@@H]2C(=O)N3[C@@H]2SC(C)(C)[C@@H]3C(=O)O)c2ccccc2)C(=O)C1=O [PIPERACILLIN] | – | – | ≥ 128 µg/mL | ≥ 128 µg/mL | 16 µg/mL (≈ 30.9 µM) | ≥ 128 µg/mL | ≥ 128 µg/mL | ≥ 128 µg/mL | –
NC[C@H]1O[C@H](O[C@H]2[C@H](O)[C@@H](O[C@H]3O[C@H](CO)[C@@H](O)[C@H](N)[C@H]3O)[C@H](N)C[C@@H]2N)[C@H](N)C[C@@H]1O [TOBRAMYCIN] | Active | Active | – | – | – | – | – | – | 66%
GENTAMICIN | Active | Active | – | – | – | – | – | – | 66%
